Only some compounds are listed: those with a hit (about 2.9% of all), similar ones and a draw of the others.
TRPC4 block – TRPC4 (mouse) channel inhibition; Q9QUQ5; B-score at 10 µM; 0.39% of 300,000 active; HEK293 TRPC4beta/mu-opioid, DAMGO-evoked Fluo4 calcium flux; hits give low values;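 active = B-score over 3 SD under the library average, no early fluorescence shift, positive overall ratio signal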
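Signal: kinetic Fluo4 fluorescence imaging of calcium influx. Material: stable TRPC4beta/mu-opioid receptor HEK293 cells. Probe or stimulus: DAMGO in two steps, submaximal then maximal.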
TRPC6 act – mouse TRPC6 channel activation; Q61143; HEK293-TRPC6 membrane potential dye fluorescence; hits give high values; B-score at 10 µM; 0.13% of 310,000 active;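 active = B-score of the integrated fluorescence ratio above library mean plus 3 SD, and starting fluorescence ratio within library mean plus 5 SD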;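 note: higher score means more depolarization so channel activation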
TRPC6 inh – blocks the mouse TRPC6 cation channel; HEK293-TRPC6, membrane potential dye, ACh-evoked depolarization; hits give low values; B-score at 10 µM; 1.1% of 310,000 active; Q61143;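 active = B-score under library mean minus 3 SD, initial fluorescence not abnormally high, positive integrated signal ratio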;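 note: B-score derived from integrated fluorescence ratio over the kinetic read; more negative B-score means stronger inhibition of depolarization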
TRPC4 act – opens the mouse TRPC4 cation channel | Q9QUQ5 | HEK293 TRPC4beta/mu-opioid, Fluo4 calcium fluorescence; hits give high values | B-score at 10 µM | 0.49% of 310,000 active;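 active = B-score above 5 SD of library B-scores, and initial fluorescence ratio not above library mean plus 5 SD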;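 note: positive B-score marks a calcium rise read as TRPC4 activation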
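Assay system – TRPC4beta and mu-opioid receptor HEK293 stable cells · Measured by – Fluo4 fluorescence, kinetic · Schedule – dye loading 45 min room temperature, 110 s kinetic read · Read-out – B-scored integrated calcium fluorescence ratio · Controls – buffer and maximal DAMGO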
Kir21 block – Kir2.1 (mouse) channel inhibition; AID 1672; B-score at 10 µM; HEK293-Kir2.1, FluxOR thallium flux fluorescence; hits give low values; 0.85% of 310,000 active;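 active = fluorescence ratio B-score at or below minus 3 SD of library scores, with starting-brightness B-score within 2 SD, cut at about -4.2 in these data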;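 note: channel flux triggered by added potassium and thallium sulfate stimulus; B-score of peak minus minimum fluorescence over baseline after thallium stimulus; more negative B-score means stronger Kir2.1 block with less thallium influx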
Target sequence (P35561 whole entry, looked up): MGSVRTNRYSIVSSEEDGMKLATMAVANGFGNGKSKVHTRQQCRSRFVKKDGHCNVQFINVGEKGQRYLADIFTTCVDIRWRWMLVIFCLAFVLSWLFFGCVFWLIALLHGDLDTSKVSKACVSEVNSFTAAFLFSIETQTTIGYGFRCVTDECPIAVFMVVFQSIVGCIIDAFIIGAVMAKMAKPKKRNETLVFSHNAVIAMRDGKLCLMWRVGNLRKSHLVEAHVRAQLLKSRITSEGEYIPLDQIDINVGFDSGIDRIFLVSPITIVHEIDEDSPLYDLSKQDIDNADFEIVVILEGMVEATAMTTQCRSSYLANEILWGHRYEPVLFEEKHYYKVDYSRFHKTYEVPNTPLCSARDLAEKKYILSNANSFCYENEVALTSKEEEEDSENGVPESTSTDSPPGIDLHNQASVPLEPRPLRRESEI
TRPC4 PAM – TRPC4 (mouse) allosteric potentiation. Q9QUQ5. HEK293 TRPC4beta/mu-opioid, DAMGO EC20, Fluo-4 Ca2+ flux; hits give high values. B-score at 10 µM. 0.42% of 310,000 active. AID 2227;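 active = B-score of calcium response area above 5 SD of library B-scores, with initial fluorescence ratio within 5 SD of library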;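 note: B-score of integrated fluorescence ratio over time as area under calcium response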
TRPC4 sel inh 2 – second selectivity test of TRPC6 inhibitors: effect on mouse TRPC4 | shares compounds with TRPC6 inh | HEK293 TRPC4/MOR, membrane potential dye fluorescence; channel activated by saturating DAMGO dose | inhibition, % at 10 µM | 42% of 920 active | AID 2776;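 active = compounds whose fluorescence signal differed from control wells by over 3 SD, either direction, in both duplicate plates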
TRPC4 spec – tests whether TRPC6 inhibitors also affect mouse TRPC4; shares compounds with TRPC6 inh; HEK293 TRPC4/mu-opioid, membrane potential fluorescence; activity change, negative = inhibition, % at 10 µM; 61% of 920 active;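 active = rise or fall in signal beyond 3 SD of buffer-only wells in both replicate plates, either sign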;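 note: integrated kinetic ratio of fluorescence range over baseline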
HEK293 MPD ctr 2-1 – second check of TRPC6 inhibitor effects in parental HEK293 cells. shares compounds with TRPC6 inh. signal change vs control, % at 10 µM. 31% of 920 active. AID 2779. parental HEK293 membrane potential dye fluorescence; maximal acetylcholine challenge after compound addition;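 active = membrane potential signal moving either way by over 3 SD of the maximum-effect control, in both duplicate plates, meaning non-specific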
HEK293 MPD ctr-1 – checks TRPC6 inhibitor effects in parental HEK293 cells. shares compounds with TRPC6 inh. parental HEK293 membrane potential dye fluorescence. membrane potential signal change, % at 10 µM. 60% of 920 active;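 active = membrane potential signal shifting up or down by more than 3 SD of buffer-only wells, on both duplicate plates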
HEK293 MPD ctr-2 – parental HEK293 nonspecific activity of TRPC6 modulators. shares compounds with TRPC6 inh. membrane potential dye fluorescence. membrane potential signal change, % at 10 µM. 51% of 2,400 active. AID 488924;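 active = membrane potential signal moves up or down beyond 5 SD from buffer-only wells, on both duplicate plates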
HEK293 MPD ctr 2-2 – second counter-screen for TRPC6 modulators: effect in parental HEK293 cells; shares compounds with TRPC6 inh; membrane potential dye fluorescence; after compound, maximal acetylcholine stimulation; inhibition, % at 10 µM; 14% of 2,400 active; AID 488926;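 active = membrane potential signal drops by more than 5 SD from the mean control signal, in both duplicate plates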;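 note: plate controls were acetylcholine ECmax control wells for no effect and buffer only wells for full effect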
TRPC4 ctr mod – selectivity of TRPC6 modulators against mouse TRPC4; shares compounds with TRPC6 inh; 69% of 2,400 active; percent change from control (negative = decrease, positive = increase), % at 10 µM; HEK293 TRPC4/mu-opioid, membrane potential fluorescence;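 active = membrane potential signal moved up or down beyond 5 SD of buffer control wells, in both duplicate plates, actives on both sides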;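 note: plate controls were assay buffer wells for no effect and DAMGO maximal-effect wells for full effect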
TRPC4/MOR inh 2 – second check of whether TRPC6 modulators also affect mouse TRPC4; shares compounds with TRPC6 inh; HEK293 TRPC4/mu-opioid, membrane potential dye fluorescence; stimulated with maximal-effect DAMGO; inhibition, % at 10 µM; 55% of 2,400 active; AID 488928;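 active = drop in membrane potential signal beyond 5 SD of the control wells in both duplicate plates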;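 note: TRPC4 counter screen for TRPC6 hits run under conditions tuned for TRPC6 not TRPC4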
TRPC6 inh conf – confirmation of mouse TRPC6 inhibitors. inhibition, % at 10 µM. 43% of 3,300 active. shares compounds with TRPC6 inh. HEK293-TRPC6, membrane potential dye, ACh-evoked depolarization;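 active = fluorescence ratio falls more than 5 SD below the full-stimulation control mean, in both duplicate runs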;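 note: integrated fluorescence ratio of peak minus minimum over baseline after agonist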
TRPC6 act confirm – mouse TRPC6 activator confirmation. HEK293-TRPC6 membrane potential dye fluorescence, FDSS. AID 488961. activation, % at 10 µM. shares compounds with TRPC6 inh. 11% of 2,800 active;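 active = ratio signal rise beyond 5 SD above unstimulated control wells' mean, seen in both duplicate runs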;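 note: plate controls were buffer EC0 wells for no effect and acetylcholine ECmax response for full effect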
Active calls of the source: *; i = inactive; . = not tested or not shown.

SMILES	TRPC4 block	TRPC6 act	TRPC6 inh	TRPC4 act	Kir21 block	TRPC4 PAM	TRPC6 inh conf	TRPC6 act confirm	others
COc1cccc2c1OC1(C)CC2NC(=O)N1c1cccc(C(=O)N2CCN(c3ccccc3)CC2)c1 (stereo unspecified)	i	i	i	i	-0.98	i	.	.
COc1ccc(Cl)cc1NC(=S)NNC(=O)C1(C)CC1(Cl)Cl (stereo unspecified)	i	i	i	i	1.26	i	.	.
Cc1ccc2cc(C(c3nnnn3C3CCCC3)N3CCOCC3)c(=O)[nH]c2c1C (stereo unspecified)	i	i	i	i	0.5	i	.	.
CCOC(=O)c1ccc(NC(=O)COc2ccccc2CNC2CCCC2)cc1	i	i	i	i	-1.3	i	.	.
FC(F)(F)c1cnc2c(-c3ccccc3)n[nH]c2c1	i	i	i	i	-2.23	i	.	.
Nc1c2c(nc3sc4c(c13)CCCC4)CCCCCC2	i	i	i	i	1.4	i	.	.
Cc1cc(N2CCOCC2)c2c(N)c(Br)cc(C)c2n1	i	i	-5.12*	i	0.23	i	i	i	HEK293 MPD ctr-2=-301.0%*;HEK293 MPD ctr 2-2=i;TRPC4 ctr mod=-57.0%*;TRPC4/MOR inh 2=42.5%*
NNC(=O)c1ccc(N2CCc3ccccc32)c([N+](=O)[O-])c1	i	i	i	i	1.32	i	.	.
COc1ccc(/C=C2/C(=N)N3N=C(CC(=O)N4CCCC4)SC3=NC2=O)cc1	i	11.7*	i	i	1.44	i	i	84.0%*	HEK293 MPD ctr-2=163.0%*;HEK293 MPD ctr 2-2=i;TRPC4 ctr mod=24.5%*;TRPC4/MOR inh 2=i
COC(=O)C1(C)NC(c2ccc(OC)cc2)C2C(=O)N(c3ccccc3)C(=O)C21 (stereo unspecified)	i	i	-7.78*	i	0.01	i	i	i	TRPC4 sel inh 2=i;TRPC4 spec=i;HEK293 MPD ctr 2-1=i;HEK293 MPD ctr-1=i
Cc1cc(-c2ccc(C)c(S(=O)(=O)N3CCN(c4ccc([N+](=O)[O-])cc4)CC3)c2)on1	i	i	i	i	-0.49	i	.	.
CC(C)c1ccc(/C=C(\c2nc3ccccc3[nH]2)S(=O)(=O)c2ccccc2)cc1	i	i	i	i	-0.22	i	.	.

Source: PubChem BioAssay (Johns Hopkins Ion Channel Center)
